96 compounds from PubChem BioAssay AID1046 (PCMD, 2008) can be followed below.

Structures are written as SMILES. In all, about 220,000 compounds went through this assay and about 560 (0.25%) were called active. Only a selection was taken, and actives are over-represented in it overall. A number with no mark means an inactive call.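 Rule for the calls: active = inhibition at or above 40%; inactive = inhibition below 40%.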

As usually defined, the inhibition is the relative decrease from the control value, in per cent.

The target of the assay is Prothrombin (Homo sapiens) (UniProt P00734). As to the kind of experiment: blockers of thrombin peptide substrate cleavage – biochemical, 1536-well, fluorogenic AMC substrate, counter-screen for coagulation protease inhibitor project, primary screen (AID 1046).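 Note: 0% = enzyme with no compound and 100% = wells without enzyme.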 As to conditions: alpha-thrombin, Boc-VPR-AMC fluorogenic substrate cleavage; at 5 µM; stronger effect = higher value. The essentials:
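Material: human alpha-thrombin protein. Incubation: reaction at ambient temperature. Technique: fluorescence of released AMC, ex 355 nm, em 460 nm. Control set: no-compound enzyme wells and no-enzyme blanks. Also added: Boc-VPR-AMC substrate, 15 µM final. Buffer or medium: pH 7.5 Tris (50 mM) with NaCl 150 mM, Tween 20 0.05%.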
With `ClC1(Cl)CC1CSc1ncn[nH]1` (stereo unspecified), the inhibition was 102% (active). The figure for `CC(C)S(=O)(=O)c1csc(NC(=O)Nc2ccc(Cl)cc2)c1Cl` is 3.02%.

Regarding `O=C(Nc1cc2c3c(c1)C1CCCC1CN3CC1CCCC21)c1ccc([N+](=O)[O-])cc1` (stereo unspecified), the inhibition was 101% (active). In the case of `CC(=O)NC(NC(=S)Nc1c(C)n(C)n(-c2ccccc2)c1=O)C(Cl)(Cl)Cl` (stereo unspecified), the inhibition is -5.85%. The figure for `Nc1ccccc1Sc1cc(Cl)nnc1Cl` is 14.4%. The value for `CCc1nnc(NC(=O)CCC(=O)NCc2ccccc2OC)s1` was 2.56%; that for `Cc1ccc(C)c(NC(=O)C2Cc3ccccc3CN2C(=O)OCc2ccccc2)c1` (stereo unspecified) was 104% (active); that for `Cc1nnc(N/N=C/c2cccs2)[nH]c1=O` was -0.86%. The figure for `O=C(Nn1cnc2ccccc2c1=O)c1ccc([N+](=O)[O-])cc1Cl` is 6.94%. Take `Cc1ccc(NC(=S)NCCN2CCOCC2)cc1`: the inhibition is -1.01%. The value for `COc1ccc(OC)c(-n2c(-c3ccn[nH]3)n[nH]c2=S)c1` was -4.83%; that for `S=C(Nc1ccc(Br)cc1Cl)N1CCC2(CC1)OCCO2` was -1.42%.

As to `Cc1ccc(OCCOCCOc2ccc(Br)cc2/C=N\NC(=O)c2ccncc2)cc1`, the inhibition was -13.6%.

`O=C(NNC(=S)Nc1ccc(F)cc1)[C@H]1C[C@@H]1c1ccccc1`: the inhibition was -10.3%. The figure for `CN(c1ccc(OCC(=O)NC2=NCCS2)cc1)S(=O)(=O)c1ccc(F)cc1` is -4.51%; for `O=C(NC1CCN(Cc2ccccc2)CC1)c1cc(Br)c(Br)[nH]1` it is 1.26%; for `CCC(C(=O)Nc1ccc(C(C)C)cc1)c1ccccc1` (stereo unspecified) it is -7.56%.

On to `Cc1nnc(SCC(=O)N2CCc3ccccc3C2)s1`, for which the inhibition is 7.65%. For `CN1CCN(C(=O)C2C3C=CC(C3)C2C(=O)O)CC1` (stereo unspecified), the inhibition was -0.84%. The figure for `CCCC(O)(CCC)C(=O)NN(C(=O)CCl)c1cccc(C)c1` is -0.4%; for `CCOC(=O)C1CCN(c2ccc(C(=O)O)cc2[N+](=O)[O-])CC1` it is -6.48%.

Take `S=c1[nH]nc(-c2ccncc2)n1/N=C/c1ccccc1Cl`: the inhibition is -3.11%. On to `CS(=O)(=O)n1nc(-c2ccccc2)nc1NCc1ccco1`, for which the inhibition is -2.92%.

Regarding `Cc1ccc(C)n1NC(=O)c1ccc([N+](=O)[O-])cc1`, the inhibition was -0.02%. The figure for `CCOC(=O)C1(CCOC)CCN(Cc2ccc(C(=O)OC)cc2)CC1` is -3.33%. The value for `c1ccc(CN=C2Nc3ccccc3CS2)nc1` was -2.61%; that for `CN1CCN(c2ncc3c(n2)CC(c2ccccc2F)CC3=O)CC1` (stereo unspecified) was -5.02%. Regarding `Nc1nc(NCCCN2CCOCC2)nc(Nc2ccccc2)c1[N+](=O)[O-]`, the inhibition was -6.41%. The figure for `CCCC(=O)OCC(=O)Nc1cc(Cl)ccc1[N+](=O)[O-]` is -3.57%; for `O=C(NC(=S)Nc1cc(C(F)(F)F)ccc1N1CCOCC1)c1ccc(-c2cccc(Cl)c2)o1` it is -10.3%. On to `O=C(c1ccc(N2CCOCC2)c([N+](=O)[O-])c1)N1CCN(S(=O)(=O)c2cccs2)CC1`, for which the inhibition is -1.14%. The figure for `Cc1nc(N2CCCC2C(=O)O)c2oc3ccccc3c2n1` (stereo unspecified) is 2.84%; for `COCC1CCCN(Cc2cn[nH]c2-c2cc3ccccc3o2)C1` (stereo unspecified) it is -10.5%; for `CC1(C)Cc2cccc(OCC(=O)N3CCN(c4ccc([N+](=O)[O-])cc4)CC3)c2O1` it is -1.43%. The value for `CCOc1cc(NC(=S)NCCCN(C)C)c(OCC)cc1NC(=O)C1CC1` was -9.76%; that for `CSCC[C@H](NC(=O)NC1CCCC1)C(=O)O` was -3.12%; that for `COc1cc(NC(=O)c2ccc(CNc3c(N4CCCC4)c(=O)c3=O)cc2)cc(OC)c1OC` was 3.4%. The value for `CCn1cc(CNC(=O)c2cc([N+](=O)[O-])c(C)c([N+](=O)[O-])c2)cn1` was -0.78%; that for `CC(C)Oc1ccc(CCC(=O)NNC(=S)NCc2ccccc2)cc1` was 5.08%.

On to `O=C(Nc1nnc(COc2ccccc2)s1)Nc1ccccc1F`, for which the inhibition was 1.51%. The figure for `C=CCN(C(=O)Nc1ccc2oc(C)nc2c1)c1ccccc1` is -2.2%; for `CC1CN(CCOc2ccccc2[N+](=O)[O-])CC(C)O1` (stereo unspecified) it is 1.06%. For the compound `CC(C)CC(CC(C)C)=NNC(=O)c1ccc(CSc2nncn2C)cc1`, the inhibition is 6.95%.

`C=CCC(Nc1ccccc1)c1cccc(OC)c1OC` (stereo unspecified): the inhibition was -13%. Take `CC(=O)N/C(=C\c1ccc(F)cc1)C(=O)NC(Cc1ccccc1)C(=O)O` (stereo unspecified): the inhibition was -5.05%. Regarding `Cc1cccc(NC(=S)NC23CN4CN(CN(C4)C2)C3)c1`, the inhibition is 53.8% (active).

As to `O=C(CC1C(=O)NCCN1Cc1ccc(-c2ccccc2)cc1)NCC1CCOCC1` (stereo unspecified), the inhibition was -6.7%. For the compound `CCc1nnc(NC(=O)CCC(=O)O)s1`, the inhibition was 8.11%. The value for `COc1ccc(-n2c(O)c(C=NCC(c3ccco3)N3CCCC3)c3ccccc3c2=O)cc1OC` (stereo unspecified) was 1.85%. The figure for `O=C(Nc1ccccc1F)c1ccc(Cn2cc(Br)cn2)cc1` is 0.95%; for `COC(=O)Cn1cc(C(=O)c2cccs2)c2ccccc21` it is 47% (active); for `CC1(OC(=O)CCc2ccccc2)C(=O)C=C2C=C(c3ccc(C#N)cc3)N(CCc3ccccn3)C=C2C1=O` (stereo unspecified) it is -12.4%. The figure for `Cc1[nH]c2ccccc2c1-c1ccc(Cl)nn1` is 1.85%. Regarding `Cc1cccc(NC(=S)Nc2ccc(Cl)c(Cl)c2)c1`, the inhibition was 0.05%. The value for `O=C(Cn1cnc([N+](=O)[O-])n1)NCCc1ccccc1` was -6.67%; that for `NS(=O)(=O)c1ccc(CCNC(=O)CCCn2c(SCC(=O)N3CCCC3)nc3ccsc3c2=O)cc1` was -6.72%. The figure for `CCCCNC(=O)CSc1nc2ccc(NC(=O)CSc3nnc(N)s3)cc2s1` is -6.44%. The figure for `COC(=O)c1nc(NC(=O)c2ccc(C(C)(C)C)cc2)n[nH]1` is 58.9% (active); for `O=C(Nn1cnnc1)c1ccc([N+](=O)[O-])cc1` it is -7.16%.

Consider `Cc1cc(C)n2nc(C(=O)N(C)C(c3ccccc3)c3ccccc3)nc2n1`, for which the inhibition is -10.8%. As for `CCN(C(=O)CSc1nnc2ccccn12)C1CCS(=O)(=O)C1` (stereo unspecified), the inhibition is 2.43%. Turning to `Cn1sc(NC(=O)c2ccccc2)nc1=O`, the inhibition is 3.97%. The figure for `Cc1ccccc1CC1(CO)CCCN(C(=O)c2cc(-c3ccccc3)no2)C1` (stereo unspecified) is -8.1%; for `COc1ccc(CN2CCC(c3nc4ccc(Cl)cc4[nH]3)CC2)cc1` it is 1.55%; for `COC(=O)c1nc(NC(=O)c2ccccc2)n[nH]1` it is 98.4% (active). The figure for `OCCC#Cc1ccc(CN2CCN(Cc3ccsc3)C(CCO)C2)cc1` (stereo unspecified) is -1.75%. As to `Cc1cc(CO)nn1-c1ccc([N+](=O)[O-])cc1`, the inhibition is -4.29%. The figure for `CCOC(=O)C1CCN(c2c(Nc3cc(C)cc(C)c3)c(=O)c2=O)CC1` is -1.29%; for `CCS(=O)(=O)N1Cc2ccccc2CC1C(=O)Nc1nc2ccc(F)cc2s1` (stereo unspecified) it is -4.77%. The figure for `Cc1nnc(SCC(=O)N2CCOCC2)[nH]c1=O` is -2.64%; for `O=C(Cc1ccccc1)N1N=C(c2ccncc2)CC1(O)C(F)(F)F` (stereo unspecified) it is 2.25%. The value for `COC(=O)c1ccc(-c2noc(CN(Cc3ccccn3)CC3CCCO3)n2)cc1` (stereo unspecified) was 21.1%; that for `COc1ccccc1NC(=O)c1cc(Cl)nnc1Cl` was -8.6%. For the compound `O=C(Nc1nsc(-c2ccccc2)n1)c1ccncc1`, the inhibition is 3.88%. The figure for `O=C(CSc1ccc([N+](=O)[O-])cn1)Nc1ccc(N2CCOCC2)c(Cl)c1` is -6.75%; for `COc1ccc(C(C)=O)cc1CSc1nc2nc(C)cc(C)n2n1` it is -1.59%; for `COc1ccc(C(=O)Nc2ccc(F)cc2F)cc1` it is -13.8%.

Turning to `O=C(c1cccc([N+](=O)[O-])c1)N1CCN(C(=O)c2ccco2)CC1`, the inhibition is -2.02%.

On to `Cc1cc(C)cc(C(=O)NC2C(=O)N3C(C(=O)O)=C(CSc4nnc(C)s4)CSC23)c1` (stereo unspecified), for which the inhibition was -12%.

In the case of `COc1ccc(NC(=O)C2=C(C)NC(=O)NC2c2ccccc2[N+](=O)[O-])cc1` (stereo unspecified), the inhibition was -0.08%. The value for `Cc1nc(SCc2ccc(F)cc2)c([N+](=O)[O-])[nH]1` was -2.86%; that for `CCN(CC)C(=O)CC1(c2ccccc2OC)CCOC(C(C)C)C1` (stereo unspecified) was -1.89%.

In the case of `COc1ccc(CNC(=O)CN(Cc2ccc(Cl)cc2)S(C)(=O)=O)cc1`, the inhibition was -2.34%. The value for `Cc1noc(C)c1S(=O)(=O)N1CCCC(C(=O)Nc2nccs2)C1` (stereo unspecified) was -1.5%; that for `CC/C=C/C(=O)N1CC2(CC(c3cccc(NC(=O)CC)c3)=NO2)C[C@H]1C(N)=O` (stereo partly specified) was -2.66%; that for `CCN1CCN(C(=O)/C=C\C(=O)O)CC1` was -0.06%. The figure for `CN(C)c1cc(-c2ccc(F)cc2)oc(=O)c1Cl` is -0.75%. The figure for `CCSc1nc(C)nc2c1oc1ccccc12` is 4.11%; for `CCN1CC(CN(C)Cc2nc(-c3ccc(Cl)cc3)no2)CC1=O` (stereo unspecified) it is -8.96%. On to `C/C(=N\NC(=O)CSc1nc2ccccc2c(=O)n1-c1ccccc1C)c1cccs1`, for which the inhibition is 0.36%.

`COCCNC(=O)Cn1cc(C(=O)c2cccs2)c2ccccc21`: the inhibition was 0.65%. The figure for `O=c1[nH]n(-c2ccc([N+](=O)[O-])cc2)c(=O)c2ccccc12` is -6.59%; for `COc1ccc(N2CCN(C(=O)CNC(=O)c3ccc(C(C)(C)C)cc3)CC2)cc1` it is 12.8%; for `CCN(CC)CCC(c1ccc2c(c1)OCO2)c1c(OC)cc(OC)c2c(-c3ccccc3)cc(=O)oc12` (stereo unspecified) it is -12.8%. The value for `Cc1ccc(NC(=O)C2CCCN(S(=O)(=O)c3c(C)noc3C)C2)c(C)c1` (stereo unspecified) was -4.66%; that for `N/C(=N\OS(=O)(=O)c1cccc([N+](=O)[O-])c1)c1ccncc1` was -6.25%.
